# Values joined by “and” are separate entries in the source; they are usually repeats but may differ in a detail not shown here. Identical values can stand only once.
# Tests used:
# Assay type in all cases: toxicity, cell-based
# Fibroblast = assay: Multiplex assay against human fibroblast; conditions: number of replicates 2
# In short: (§1)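 Per cents of healthy-nucleus cells form the tubulin, mitochondrial-mass and membrane-permeability phenotype values. Live cells were stained at seeding with Hoechst33342, BioTracker Green Microtubule Cytoskeleton Dye, MitoTracker Red and Annexin V Alexa Fluor 680. After compound addition they were imaged on a CQ1 microscope at 37°C and 5% CO2, and CellPathfinder machine-learning gating split them into Hoechst high-intensity objects or normal cells, normal cells into healthy, pyknosed or fragmented nuclei, and pyknosed cells into mitotic or apoptotic.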
# HEK-293T = assay: Multiplex assay against HEK293T; conditions: human, number of replicates 2; in short: as §1
# U2OS = assay: Multiplex assay against U2OS; conditions: human, number of replicates 2; in short: as §1
# [1] = 12 h, 1 µM, compound concentration 1 uM
# [2] = 12 h, 10 µM, compound concentration 10 uM
# [3] = 24 h, 1 µM, compound concentration 1 uM
# [4] = 24 h, 10 µM, compound concentration 10 uM
# [5] = 48 h, 1 µM, compound concentration 1 uM
# [6] = 48 h, 10 µM, compound concentration 10 uM
smiles,measurement,setting,value
COc1ccc(NC(=O)c2ccc(-c3ccc(-c4noc(C)n4)cc3C)cc2)cc1OCCN(C)C.Cl,Population Apoptotic (%),Fibroblast; [1],34% and 50%
same,Population Fragmented Nuclei (%),Fibroblast; [1],23% and 26%
same,Population Healthy Nuclei (%),Fibroblast; [1],60% and 51%
same,Population Hoechst High Intensity Objects (%),Fibroblast; [1],0%
same,Population Mitochondria Different-Phenotype (%),Fibroblast; [1],6% and 5%
same,Population Mitotic Cells (%),Fibroblast; [1],65% and 50%
same,Population Normal (%),Fibroblast; [1],100% and 99%
same,Population Pyknosed Nuclei (%),Fibroblast; [1],15% and 21%
same,Population Tubulin-Different-Phenotype (%),Fibroblast; [1],39% and 56%
same,Total Cell Count,Fibroblast; [1],247 and 176
same,Population Fragmented Nuclei (%),Fibroblast; [2],14% and 30%
same,Population Healthy Nuclei (%),Fibroblast; [2],29% and 48%
same,Population Hoechst High Intensity Objects (%),Fibroblast; [2],2% and 0%
same,Population Membrane Permeable-Phenotype (%),Fibroblast; [2],14% and 7%
same,Population Mitochondria Different-Phenotype (%),Fibroblast; [2],29% and 25%
same,Population Normal (%),Fibroblast; [2],97% and 100%
same,Population Pyknosed Nuclei (%),Fibroblast; [2],56% and 20%
same,Population Tubulin-Different-Phenotype (%),Fibroblast; [2],82% and 72%
same,Total Cell Count,Fibroblast; [2],117 and 158
same,Population Apoptotic (%),Fibroblast; [3],46% and 65%
same,Population Fragmented Nuclei (%),Fibroblast; [3],32% and 19%
same,Population Healthy Nuclei (%),Fibroblast; [3],58% and 57%
same,Population Hoechst High Intensity Objects (%),Fibroblast; [3],2% and 0%
same,Population Membrane Permeable-Phenotype (%),Fibroblast; [3],4% and 6%
same,Population Mitochondria Different-Phenotype (%),Fibroblast; [3],10% and 9%
same,Population Mitotic Cells (%),Fibroblast; [3],53% and 34%
same,Population Normal (%),Fibroblast; [3],97% and 99%
same,Population Pyknosed Nuclei (%),Fibroblast; [3],9% and 22%
same,Population Tubulin-Different-Phenotype (%),Fibroblast; [3],44% and 59%
same,Total Cell Count,Fibroblast; [3],288 and 170
same,Population Apoptotic (%),Fibroblast; [4],94% and 90%
same,Population Fragmented Nuclei (%),Fibroblast; [4],13% and 26%
same,Population Healthy Nuclei (%),Fibroblast; [4],16% and 10%
same,Population Hoechst High Intensity Objects (%),Fibroblast; [4],0%
same,Population Mitochondria Different-Phenotype (%),Fibroblast; [4],38% and 83%
same,Population Mitotic Cells (%),Fibroblast; [4],5% and 9%
same,Population Normal (%),Fibroblast; [4],100%
same,Population Pyknosed Nuclei (%),Fibroblast; [4],69% and 62%
same,Population Tubulin-Different-Phenotype (%),Fibroblast; [4],72% and 66%
same,Total Cell Count,Fibroblast; [4],108 and 116
same,Population Apoptotic (%),Fibroblast; [5],86% and 73%
same,Population Fragmented Nuclei (%),Fibroblast; [5],25% and 32%
same,Population Healthy Nuclei (%),Fibroblast; [5],62% and 60%
same,Population Hoechst High Intensity Objects (%),Fibroblast; [5],0% and 1%
same,Population Membrane Permeable-Phenotype (%),Fibroblast; [5],6% and 1%
same,Population Mitochondria Different-Phenotype (%),Fibroblast; [5],6% and 5%
same,Population Mitotic Cells (%),Fibroblast; [5],13% and 26%
same,Population Normal (%),Fibroblast; [5],100% and 98%
same,Population Pyknosed Nuclei (%),Fibroblast; [5],12% and 6%
same,Population Tubulin-Different-Phenotype (%),Fibroblast; [5],36% and 23%
same,Total Cell Count,Fibroblast; [5],191 and 281
same,Population Apoptotic (%),Fibroblast; [6],95% and 96%
same,Population Fragmented Nuclei (%),Fibroblast; [6],20% and 25%
same,Population Healthy Nuclei (%),Fibroblast; [6],15% and 7%
same,Population Hoechst High Intensity Objects (%),Fibroblast; [6],0%
same,Population Mitochondria Different-Phenotype (%),Fibroblast; [6],18% and 25%
same,Population Mitotic Cells (%),Fibroblast; [6],4%
same,Population Normal (%),Fibroblast; [6],100%
same,Population Pyknosed Nuclei (%),Fibroblast; [6],63% and 66%
same,Population Tubulin-Different-Phenotype (%),Fibroblast; [6],81% and 87%
same,Total Cell Count,Fibroblast; [6],102 and 112
same,Population Apoptotic (%),HEK-293T; [1],44% and 57%
same,Population Fragmented Nuclei (%),HEK-293T; [1],3%
same,Population Healthy Nuclei (%),HEK-293T; [1],84% and 81%
same,Population Hoechst High Intensity Objects (%),HEK-293T; [1],6% and 8%
same,Population Membrane Permeable-Phenotype (%),HEK-293T; [1],3% and 4%
same,Population Mitochondria Different-Phenotype (%),HEK-293T; [1],26% and 29%
same,Population Mitotic Cells (%),HEK-293T; [1],55% and 42%
same,Population Normal (%),HEK-293T; [1],93% and 91%
same,Population Pyknosed Nuclei (%),HEK-293T; [1],11% and 15%
same,Population Tubulin-Different-Phenotype (%),HEK-293T; [1],80% and 75%
same,Total Cell Count,HEK-293T; [1],604 and 505
same,Population Apoptotic (%),HEK-293T; [2],83% and 80%
same,Population Fragmented Nuclei (%),HEK-293T; [2],5% and 4%
same,Population Healthy Nuclei (%),HEK-293T; [2],51% and 50%
same,Population Hoechst High Intensity Objects (%),HEK-293T; [2],19% and 18%
same,Population Membrane Permeable-Phenotype (%),HEK-293T; [2],4% and 1%
same,Population Mitochondria Different-Phenotype (%),HEK-293T; [2],74% and 77%
same,Population Mitotic Cells (%),HEK-293T; [2],16% and 19%
same,Population Normal (%),HEK-293T; [2],80% and 81%
same,Population Pyknosed Nuclei (%),HEK-293T; [2],43% and 44%
same,Population Tubulin-Different-Phenotype (%),HEK-293T; [2],87% and 90%
same,Total Cell Count,HEK-293T; [2],326 and 269
same,Population Apoptotic (%),HEK-293T; [3],55% and 64%
same,Population Fragmented Nuclei (%),HEK-293T; [3],5%
same,Population Healthy Nuclei (%),HEK-293T; [3],84% and 81%
same,Population Hoechst High Intensity Objects (%),HEK-293T; [3],6% and 11%
same,Population Membrane Permeable-Phenotype (%),HEK-293T; [3],6% and 3%
same,Population Mitochondria Different-Phenotype (%),HEK-293T; [3],19%
same,Population Mitotic Cells (%),HEK-293T; [3],44% and 35%
same,Population Normal (%),HEK-293T; [3],93% and 88%
same,Population Pyknosed Nuclei (%),HEK-293T; [3],10% and 13%
same,Population Tubulin-Different-Phenotype (%),HEK-293T; [3],66% and 62%
same,Total Cell Count,HEK-293T; [3],768 and 603
same,Population Apoptotic (%),HEK-293T; [4],82% and 89%
same,Population Fragmented Nuclei (%),HEK-293T; [4],6%
same,Population Healthy Nuclei (%),HEK-293T; [4],32% and 33%
same,Population Hoechst High Intensity Objects (%),HEK-293T; [4],23% and 19%
same,Population Membrane Permeable-Phenotype (%),HEK-293T; [4],6% and 0%
same,Population Mitochondria Different-Phenotype (%),HEK-293T; [4],74% and 77%
same,Population Mitotic Cells (%),HEK-293T; [4],17% and 10%
same,Population Normal (%),HEK-293T; [4],76% and 80%
same,Population Pyknosed Nuclei (%),HEK-293T; [4],60%
same,Population Tubulin-Different-Phenotype (%),HEK-293T; [4],74% and 86%
same,Total Cell Count,HEK-293T; [4],296 and 269
same,Population Apoptotic (%),HEK-293T; [5],43% and 51%
same,Population Fragmented Nuclei (%),HEK-293T; [5],10% and 8%
same,Population Healthy Nuclei (%),HEK-293T; [5],84% and 83%
same,Population Hoechst High Intensity Objects (%),HEK-293T; [5],9% and 10%
same,Population Membrane Permeable-Phenotype (%),HEK-293T; [5],5%
same,Population Mitochondria Different-Phenotype (%),HEK-293T; [5],3% and 6%
same,Population Mitotic Cells (%),HEK-293T; [5],56% and 48%
same,Population Normal (%),HEK-293T; [5],90% and 89%
same,Population Pyknosed Nuclei (%),HEK-293T; [5],4% and 8%
same,Population Tubulin-Different-Phenotype (%),HEK-293T; [5],40% and 41%
same,Total Cell Count,HEK-293T; [5],1630 and 1219
same,Population Apoptotic (%),HEK-293T; [6],86% and 92%
same,Population Fragmented Nuclei (%),HEK-293T; [6],8% and 7%
same,Population Healthy Nuclei (%),HEK-293T; [6],24% and 19%
same,Population Hoechst High Intensity Objects (%),HEK-293T; [6],28% and 22%
same,Population Membrane Permeable-Phenotype (%),HEK-293T; [6],3% and 2%
same,Population Mitochondria Different-Phenotype (%),HEK-293T; [6],72% and 70%
same,Population Mitotic Cells (%),HEK-293T; [6],13% and 7%
same,Population Normal (%),HEK-293T; [6],71% and 77%
same,Population Pyknosed Nuclei (%),HEK-293T; [6],66% and 72%
same,Population Tubulin-Different-Phenotype (%),HEK-293T; [6],84% and 87%
same,Total Cell Count,HEK-293T; [6],289 and 271
same,Population Apoptotic (%),U2OS; [1],40% and 45%
same,Population Healthy Nuclei (%),U2OS; [1],61% and 83%
same,Population Hoechst High Intensity Objects (%),U2OS; [1],0%
same,Population Membrane Permeable-Phenotype (%),U2OS; [1],5% and 4%
same,Population Mitochondria Different-Phenotype (%),U2OS; [1],5% and 13%
same,Population Mitotic Cells (%),U2OS; [1],60% and 55%
same,Population Normal (%),U2OS; [1],100%
same,Population Pyknosed Nuclei (%),U2OS; [1],16% and 11%
same,Population Tubulin-Different-Phenotype (%),U2OS; [1],36% and 40%
same,Population Apoptotic (%),U2OS; [2],76% and 60%
same,Population Fragmented Nuclei (%),U2OS; [2],10% and 23%
same,Population Healthy Nuclei (%),U2OS; [2],43% and 51%
same,Population Hoechst High Intensity Objects (%),U2OS; [2],1% and 0%
same,Population Membrane Permeable-Phenotype (%),U2OS; [2],34% and 30%
same,Population Mitochondria Different-Phenotype (%),U2OS; [2],67% and 85%
same,Population Mitotic Cells (%),U2OS; [2],23% and 40%
same,Population Normal (%),U2OS; [2],98% and 100%
same,Population Pyknosed Nuclei (%),U2OS; [2],46% and 25%
same,Population Tubulin-Different-Phenotype (%),U2OS; [2],93% and 100%
same,Population Apoptotic (%),U2OS; [3],55% and 51%
same,Population Healthy Nuclei (%),U2OS; [3],55% and 78%
same,Population Hoechst High Intensity Objects (%),U2OS; [3],2% and 0%
same,Population Membrane Permeable-Phenotype (%),U2OS; [3],5%
same,Population Mitochondria Different-Phenotype (%),U2OS; [3],15% and 17%
same,Population Mitotic Cells (%),U2OS; [3],44% and 48%
same,Population Normal (%),U2OS; [3],97% and 99%
same,Population Pyknosed Nuclei (%),U2OS; [3],25% and 15%
same,Population Tubulin-Different-Phenotype (%),U2OS; [3],35% and 34%
same,Population Apoptotic (%),U2OS; [4],63% and 86%
same,Population Fragmented Nuclei (%),U2OS; [4],16% and 6%
same,Population Healthy Nuclei (%),U2OS; [4],32%
same,Population Hoechst High Intensity Objects (%),U2OS; [4],0%
same,Population Membrane Permeable-Phenotype (%),U2OS; [4],58% and 79%
same,Population Mitochondria Different-Phenotype (%),U2OS; [4],75% and 89%
same,Population Mitotic Cells (%),U2OS; [4],36% and 13%
same,Population Normal (%),U2OS; [4],100% and 99%
same,Population Pyknosed Nuclei (%),U2OS; [4],51% and 61%
same,Population Tubulin-Different-Phenotype (%),U2OS; [4],100% and 98%
same,Population Apoptotic (%),U2OS; [5],77% and 72%
same,Population Fragmented Nuclei (%),U2OS; [5],16% and 7%
same,Population Healthy Nuclei (%),U2OS; [5],65% and 77%
same,Population Hoechst High Intensity Objects (%),U2OS; [5],2% and 0%
same,Population Membrane Permeable-Phenotype (%),U2OS; [5],6%
same,Population Mitochondria Different-Phenotype (%),U2OS; [5],3% and 12%
same,Population Mitotic Cells (%),U2OS; [5],22% and 27%
same,Population Normal (%),U2OS; [5],98% and 100%
same,Population Pyknosed Nuclei (%),U2OS; [5],18% and 15%
same,Population Tubulin-Different-Phenotype (%),U2OS; [5],37% and 40%
same,Population Apoptotic (%),U2OS; [6],95% and 98%
same,Population Fragmented Nuclei (%),U2OS; [6],21% and 14%
same,Population Healthy Nuclei (%),U2OS; [6],18% and 6%
same,Population Hoechst High Intensity Objects (%),U2OS; [6],2% and 1%
same,Population Membrane Permeable-Phenotype (%),U2OS; [6],85% and 92%
same,Population Mitochondria Different-Phenotype (%),U2OS; [6],71% and 100%
same,Population Mitotic Cells (%),U2OS; [6],4% and 1%
same,Population Normal (%),U2OS; [6],97% and 98%
same,Population Pyknosed Nuclei (%),U2OS; [6],59% and 79%
same,Population Tubulin-Different-Phenotype (%),U2OS; [6],100% and 92%

# Reference: ChEMBL document CHEMBL5303300, “EUbOPEN Chemogenomics Library - Multiplex” (2023)
